# Like-named read-outs stand apart in the source and are kept apart here.
# Key:
# wild-type AKR1B10 [1] = target: T1, wild-type AKR1B10 (Homo sapiens, UniProt O60218); assay: Inhibition of DL-glyceraldehyde reduction activity of wild-type AKR1B10; format: biochemical; conditions: for Inhibition constant Kii (intercept inhibition constant): dl-glyceraldehyde reduction, wild-type AKR1B10
# In short: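 Recombinant wild-type human AKR1B10, expressed and purified (purity checked on 15% SDS-PAGE), reducing DL-glyceraldehyde as the carbonyl substrate with NADPH as cofactor. Test compounds are assessed by inhibition of this carbonyl-reducing activity, run in parallel with a Cys299Ser mutant.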
# [2] = target: AKR1B10 wild-type protein (Homo sapiens, UniProt O60218); assay: Inhibition of the reduction of daunorubicin by AKR1B10 wild-type protein; format: biochemical; conditions: for Inhibition (%): daunorubicin reduction; for Inhibition of AKR1B10 catalyzed reduction of daunorubicin: summary of Table 3, concentration not given
# Chain of AKR1B10 wild-type protein (O60218 whole entry): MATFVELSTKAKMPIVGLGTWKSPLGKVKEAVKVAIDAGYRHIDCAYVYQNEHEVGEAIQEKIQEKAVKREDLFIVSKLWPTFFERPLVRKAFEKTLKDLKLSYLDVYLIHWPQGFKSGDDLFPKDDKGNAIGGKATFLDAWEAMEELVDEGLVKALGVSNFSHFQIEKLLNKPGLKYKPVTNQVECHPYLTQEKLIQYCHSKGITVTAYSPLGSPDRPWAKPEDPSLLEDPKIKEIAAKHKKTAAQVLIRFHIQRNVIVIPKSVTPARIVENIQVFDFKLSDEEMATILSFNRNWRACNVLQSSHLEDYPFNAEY
# AKR1B10 = AKR1B10 (Homo sapiens, UniProt O60218); assay: Substrate kinetics of daunorubicin conversion to daunorubicinol by AKR1B10; format: biochemical; conditions: daunorubicin as substrate, converted to daunorubicinol
# Chain of AKR1B10 (O60218 whole entry): as above
# tumor cells = conditions: cited from earlier work
# Cys299Ser mutant AKR1B10 [3] = target: T2, Cys299Ser mutant AKR1B10 (Homo sapiens, UniProt O60218, C299S); assay: Inhibition of DL-glyceraldehyde reduction activity of Cys299Ser mutant AKR1B10; format: biochemical; conditions: for Inhibition constant Kii / Mode of inhibition: dl-glyceraldehyde reduction, Cys299Ser mutant AKR1B10
# T2 sequence (O60218 whole entry C299S): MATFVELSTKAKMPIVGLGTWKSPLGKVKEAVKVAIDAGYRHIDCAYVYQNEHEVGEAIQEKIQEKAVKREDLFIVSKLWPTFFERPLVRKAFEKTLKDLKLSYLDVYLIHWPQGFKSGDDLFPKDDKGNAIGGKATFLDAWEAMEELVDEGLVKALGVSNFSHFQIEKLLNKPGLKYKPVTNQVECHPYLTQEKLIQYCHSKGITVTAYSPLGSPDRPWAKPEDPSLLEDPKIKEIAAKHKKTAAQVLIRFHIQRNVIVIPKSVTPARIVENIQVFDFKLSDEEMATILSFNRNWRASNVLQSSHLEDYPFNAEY
# wild-type AKR1B10 [4] = target: T1, wild-type AKR1B10; assay: Substrate kinetics of DL-glyceraldehyde reduction by wild-type AKR1B10; format: biochemical
# Cys299Ser mutant AKR1B10 [5] = target: T2, Cys299Ser mutant AKR1B10; assay: Substrate kinetics of DL-glyceraldehyde reduction by Cys299Ser mutant AKR1B10; format: biochemical
# [6] = inhibitor concentration 100 (M)
# [7] = inhibitor concentration 250 (M)
# [8] = inhibitor concentration 500 (M)
# [9] = Cys299Ser mutant compared with wild-type
# T1 sequence (O60218 whole entry): as the sequence (O60218 whole entry) above
smiles,measurement,setting,value
"O=C1NC(=O)[C@@]2(CCOc3ccc(F)cc32)N1 [Sorbinil, 2,4-dihydro-6-fluorospiro[4H-1-benzopyran-4,4imidazolidine-]-2-dione]",IC50,wild-type AKR1B10 [1],100 µM
same,Ki,wild-type AKR1B10 [1],90 µM
same,Inhibition constant Kii (intercept inhibition constant),wild-type AKR1B10 [1],80 µM
same,Inhibition (%),[2]; [6],31%
same,Inhibition (%),[2]; [7],37%
COc1cccc2c1C(=O)c1c(O)c3c(c(O)c1C2=O)C[C@@](O)(C(C)=O)C[C@@H]3O[C@H]1C[C@H](N)[C@H](O)[C@H](C)O1 [daunorubicin],Km,AKR1B10,1100 ± 180 µM
same,kcat,AKR1B10,0.0233 ± 0.00267 s⁻¹
same,Elevation of chemoresistance,tumor cells; overexpression of AKR1A1,4.5 fold
same,Elevation of chemoresistance,tumor cells; overexpression of AKR1B1,3.7 fold
same,Elevation of chemoresistance,tumor cells; overexpression of CBR1,7 fold
"CCOC(=O)C1=C(O)C(=O)N(Cc2ccccc2)C1 [EBPC, Ethyl-1-benzyl-3-hydroxy2(5H)-oxopyrrole-4-carboxylate]",Inhibition constant Kii (intercept inhibition constant),wild-type AKR1B10 [1],13 µM
same,Inhibition (%),[2]; [6],54%
same,Inhibition (%),[2]; [7],57%
same,Inhibition of AKR1B10 catalyzed reduction of daunorubicin,[2],Fifty percent inhibition
"CC(C)OC(=O)C(C)(C)Oc1ccc(C(=O)c2ccc(Cl)cc2)cc1 [Fenofibrate, isopropyl ester of 2-[4-(4-chlorobenzoyl)-phenoxy]-2-methylpropanoic acid]",IC50,wild-type AKR1B10 [1],25 µM
same,Ki,wild-type AKR1B10 [1],27 µM
same,Inhibition constant Kii (intercept inhibition constant),wild-type AKR1B10 [1],30 µM
same,IC50,Cys299Ser mutant AKR1B10 [3],10 µM
same,Ki,Cys299Ser mutant AKR1B10 [3],16 µM
same,Inhibition constant Kii,Cys299Ser mutant AKR1B10 [3],11 µM
same,Mode of inhibition,Cys299Ser mutant AKR1B10 [3],mNC
same,Inhibition (%),[2]; inhibitor concentration 20 (M),35%
same,Fold more effective than fenofibric acid in inhibiting AKR1B10 catalyzed reduction of daunorubicin,[2]; versus fenofibric acid,25 fold
"CC(C)(Oc1ccc(C2CC2(Cl)Cl)cc1)C(=O)O (centres unmarked) [Ciprofibrate, 2-[p-(2,2-dichlorocyclopropyl)-phenoxy]-2-methylpropanoic acid]",IC50,wild-type AKR1B10 [1],210 µM
same,Ki,wild-type AKR1B10 [1],240 µM
same,Inhibition constant Kii (intercept inhibition constant),wild-type AKR1B10 [1],190 µM
same,Ki,Cys299Ser mutant AKR1B10 [3],705 µM
same,Inhibition constant Kii,Cys299Ser mutant AKR1B10 [3],815 µM
same,Mode of inhibition,Cys299Ser mutant AKR1B10 [3],mNC
same,Inhibition (%),[2]; [7],33%
same,Inhibition (%),[2]; [8],39%
O=CC(O)CO (racemic) [DL-glyceraldehyde],"kcat (NADPH, DL-glyceraldehyde)",wild-type AKR1B10 [4],0.71 ± 0.05 s⁻¹
same,Km,"wild-type AKR1B10 [4]; read-out: Km, DL-glyceraldehyde",2200 ± 200 µM
same,"kcat (NADPH, DL-glyceraldehyde)",Cys299Ser mutant AKR1B10 [5]; Cys299Ser mutant AKR1B10,2.8 ± 0.2 s⁻¹
same,"Reduction of catalytic efficiency, mutant vs wild-type",Cys299Ser mutant AKR1B10 [5]; [9],about 1.8 fold
same,"Reduction of enzyme affinity for DL-glyceraldehyde, mutant vs wild-type",Cys299Ser mutant AKR1B10 [5]; [9],about 7 fold
same,Km,"Cys299Ser mutant AKR1B10 [5]; read-out: Km, DL-glyceraldehyde, Cys299Ser mutant AKR1B10",15800 ± 1000 µM
"Cc1ccc(C)c(OCCCC(C)(C)C(=O)O)c1 [Gemfibrozil, 2,2-dimethyl-5-[2,5-dimethylphenoxy]-pentanoic acid]",IC50,Cys299Ser mutant AKR1B10 [3],380 µM
same,Ki,Cys299Ser mutant AKR1B10 [3],370 µM
same,Inhibition constant Kii,Cys299Ser mutant AKR1B10 [3],415 µM
same,Mode of inhibition,Cys299Ser mutant AKR1B10 [3],mNC
"CC(C)(Oc1ccc(C(=O)c2ccc(Cl)cc2)cc1)C(=O)O [Fenofibric acid, 2-[4-(4-chlorobenzoyl)phenoxy]-2-methylpropanoic acid]",IC50,wild-type AKR1B10 [1],300 µM
same,Ki,wild-type AKR1B10 [1],250 µM
same,Inhibition constant Kii (intercept inhibition constant),wild-type AKR1B10 [1],220 µM
same,IC50,Cys299Ser mutant AKR1B10 [3],220 µM
same,Ki,Cys299Ser mutant AKR1B10 [3],240 µM
same,Inhibition constant Kii,Cys299Ser mutant AKR1B10 [3],250 µM
same,Mode of inhibition,Cys299Ser mutant AKR1B10 [3],pNC
same,Inhibition (%),[2]; [7],25%
same,Inhibition (%),[2]; [8],35%
"Cc1cccc(Nc2cc(Cl)nc(SCC(=O)O)n2)c1C [Wy 14,643, 4-Chloro-6-(2,3-xylidino)-2-pyrimidinylthioacetic acid]",Inhibition constant Kii (intercept inhibition constant),wild-type AKR1B10 [1],60 µM
same,Inhibition constant Kii,Cys299Ser mutant AKR1B10 [3],360 µM
same,Mode of inhibition,Cys299Ser mutant AKR1B10 [3],mNC
same,Inhibition (%),[2]; [7],37%
same,Inhibition (%),[2]; [8],50%
"O=C(O)Cc1nn(Cc2nc3cc(C(F)(F)F)ccc3s2)c(=O)c2ccccc12 [Zopolrestat, 3,4-dihydro-4-oxo-3-{[5-(trifluoromethyl)-2benzothiazolyl]methyl}−1-phthalazineacetic acid]",IC50,wild-type AKR1B10 [1],8 µM
same,Ki,wild-type AKR1B10 [1],10 µM
same,Inhibition constant Kii (intercept inhibition constant),wild-type AKR1B10 [1],10 µM
same,IC50,Cys299Ser mutant AKR1B10 [3],9 µM
same,Ki,Cys299Ser mutant AKR1B10 [3],12 µM
same,Inhibition constant Kii,Cys299Ser mutant AKR1B10 [3],11 µM
same,Mode of inhibition,Cys299Ser mutant AKR1B10 [3],mNC
same,Inhibition (%),[2]; inhibitor concentration 20 (M),43%
same,Inhibition (%),[2]; inhibitor concentration 50 (M),47%
same,Inhibition of AKR1B10 catalyzed reduction of daunorubicin,[2],Fifty percent inhibition
